Measurements: ChEMBL document CHEMBL1949592, “Synthesis and antiviral activity of 2'-deoxy-2'-fluoro-2'-C-methyl-7-deazapurine nucleosides, their phosphoramidate prodrugs and 5'-triphosphates” (Bioorg Med Chem Lett, 2011)
pEC50, pIC50: −log10 of the molar value. Active and inactive are the calls of the source. The calls are words filed in the database; no cut-off is given here.

Key:
Huh-7 = assay: (§1) Cytotoxicity against human HuH7 cells assessed as reduction of 50% rRNA level after 96 hrs; assay type: cell-based; settings: huh-7, 96 h
In short: (§2)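 Huh-7 cells carrying the HCV replicon were exposed to compound for 96 h. Toxicity was read as a fall in cellular rRNA.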

Hepatitis C virus = assay: Antiviral activity against Hepatitis C virus infected in human HuH7 cells assessed as decrease in viral RNA level after 96 hrs by RT-PCR; assay type: functional, organism-based, Hepacivirus hominis; settings: Huh-7, 96 h
Hepatitis B virus = assay: Antiviral activity against wild type Hepatitis B virus infected in hepatocytes; assay type: functional, organism-based; settings: Hepatocyte
Vero = assay: Cytotoxicity against african green monkey Vero cells after 3 days by hemocytometer analysis; assay type: cell-based; settings: Chlorocebus sabaeus, 72 h
CCRF-CEM = assay: Cytotoxicity against human CEM cells after 6 days by trypan blue exclusion method; assay type: cell-based; settings: 144 h
PBMC = assay: Cytotoxicity against human PBMC after 6 days by trypan blue exclusion method; assay type: cell-based; settings: 144 h
[1] = system: Human immunodeficiency virus 1; assay: Antiviral activity against HIV1 LAV1 infected in PHA-stimulated human PBMC assessed as reduction in RT activity after 6 days by micromethod-based beta scintillation counting; assay type: functional, organism-based; settings: Human immunodeficiency virus 1, LAV1, 144 h
HepG2 = assay: Cytotoxicity against human HepG2 cells by neutral red dye uptake assay; assay type: cell-based
[2] = as §1; assay type: cell-based, Huh-7; settings: HuH7 cells; in short: as §2

Compound | CC50 (Huh-7) [µM] | pEC50 (Hepatitis C virus) | Activity (Hepatitis B virus) | pIC50 (Vero) | pIC50 (CCRF-CEM) | pIC50 (PBMC) | pEC50 [1] | EC90 [1] [µM] | EC90 (Hepatitis C virus) [µM] | Activity (HepG2) | CC50 at 96 h [2] [µM]
COC(=O)/C=C/c1cn([C@H]2O[C@H](CO)[C@@H](O)[C@@]2(C)F)c2ncnc(N)c12 | > 10 | < 5.00 | inactive | < 4.00 | < 4.00 | < 4.00 | 6.15 | 9.5 | – | – | –
C=Cc1cn([C@H]2O[C@H](CO)[C@@H](O)[C@@]2(C)F)c2ncnc(N)c12 | 8.3 | 5.25 | – | 4.84 | 4.80 | 4.68 | 4.45 | 65.2 | 18.4 | – | –
C#Cc1cn([C@H]2O[C@H](CO)[C@@H](O)[C@@]2(C)F)c2nc(N)nc(N)c12 | > 10 | < 5.00 | inactive | 4.21 | 4.58 | 4.27 | 5.15 | 59.1 | > 10 | – | –
C#Cc1cn([C@H]2O[C@H](CO)[C@@H](O)[C@@]2(C)F)c2ncnc(N)c12 | > 10 | > 5.00 | – | < 4.00 | < 4.00 | < 4.00 | 4.02 | – | > 10 | – | –
C[C@@]1(F)[C@H](O)[C@@H](CO)O[C@@H]1n1cc(I)c2c(N)nc(N)nc21 | – | < 5.00 | – | < 4.00 | < 4.00 | < 4.00 | < 4.00 | > 100 | – | – | –
C[C@@]1(F)[C@H](O)[C@@H](CO)O[C@H]1n1cc(C#Cc2ccccc2)c2c(N)ncnc21 | < 10 | > 5.00 | Active | 4.34 | 4.94 | 4.39 | 4.97 | 31.1 | – | Toxic | –
CCOC(=O)[C@H](C)NP(=O)(OC[C@H]1O[C@@H](n2cc(F)c3c(N)ncnc32)[C@](C)(F)[C@@H]1O)Oc1ccccc1 (stereo not given in full) | > 10 | < 5.00 | – | < 4.00 | < 4.00 | < 4.00 | 4.40 | 98.8 | > 10 | – | –
C[C@@]1(F)[C@H](O)[C@@H](CO)O[C@H]1n1cc(I)c2c(N)nc(N)nc21 | > 10 | < 5.00 | – | 4.20 | 4.07 | 4.14 | 4.00 | – | > 10 | – | –
COC(=O)/C=C/c1cn([C@@H]2O[C@H](CO)[C@@H](O)[C@@]2(C)F)c2ncnc(N)c12 | – | < 5.00 | – | < 4.00 | < 4.00 | < 4.00 | < 4.00 | > 100 | > 10 | – | –
C[C@@]1(F)[C@H](O)[C@@H](CO)O[C@@H]1n1cc(I)c2c(N)ncnc21 | – | 5.15 | Active | 4.18 | 4.39 | < 4.00 | < 4.00 | > 100 | 24.9 | Toxic | > 33
C[C@@]1(O)[C@H](O)[C@@H](CO)O[C@H]1n1ccc(N)nc1=O | > 10 | 5.55 | – | < 4.00 | 4.26 | 4.32 | 4.32 | 100 | 9.6 | – | –
C[C@@]1(F)[C@H](O)[C@@H](CO)O[C@@H]1n1ccc2c(N)ncnc21 | – | < 5.00 | – | < 4.00 | < 4.00 | < 4.00 | < 4.00 | – | – | – | –
CCc1cn([C@@H]2O[C@H](CO)[C@@H](O)[C@@]2(C)F)c2ncnc(N)c12 | – | > 5.00 | – | < 4.00 | < 4.00 | 4.68 | 4.72 | > 100 | – | – | –
C[C@@]1(F)[C@H](O)[C@@H](CO)O[C@@H]1n1cc(Cl)c2c(N)ncnc21 | – | > 5.00 | – | < 4.00 | 4.02 | < 4.00 | < 4.00 | > 100 | – | – | –
C#Cc1cn([C@@H]2O[C@H](CO)[C@@H](O)[C@@]2(C)F)c2ncnc(N)c12 | – | > 5.00 | – | < 4.00 | < 4.00 | 4.03 | 4.23 | > 100 | – | – | –
CCOC(=O)[C@H](C)NP(=O)(OC[C@H]1O[C@@H](n2cc(I)c3c(N)ncnc32)[C@](C)(F)[C@@H]1O)Oc1ccccc1 (stereo not given in full) | > 10 | < 5.00 | – | 4.75 | 4.87 | 4.76 | 4.24 | > 100 | > 10 | – | –
C[C@@]1(F)[C@H](O)[C@@H](CO)O[C@H]1n1cc(Cl)c2c(N)ncnc21 | > 10 | > 5.00 | – | < 4.00 | < 4.00 | 4.73 | 4.08 | – | > 10 | – | –

Compound | CC50 (Huh-7) [µM] | pEC50 (Hepatitis C virus) | Activity (Hepatitis B virus) | pIC50 (Vero) | pIC50 (CCRF-CEM) | pIC50 (PBMC) | pEC50 [1] | EC90 [1] [µM] | EC90 (Hepatitis C virus) [µM] | Activity (HepG2) | CC50 at 96 h [2] [µM]
Cc1cn([C@H]2C[C@H](N=[N+]=[N-])[C@@H](CO)O2)c(=O)[nH]c1=O [ZIDOVUDINE] | > 10 | < 5.00 | – | – | – | < 4.00 | 8.48 | 0.028 | > 10 | – | –
CCOC(=O)[C@H](C)NP(=O)(OC[C@H]1O[C@@H](n2cc(I)c3c(N)nc(N)nc32)[C@](C)(F)[C@@H]1O)Oc1ccccc1 (stereo not given in full) | > 10 | < 5.00 | – | 4.19 | < 4.00 | 4.17 | 4.57 | > 100 | > 10 | – | –
C[C@@]1(F)[C@H](O)[C@@H](CO)O[C@@H]1n1ccc2c(N)nc(N)nc21 | – | < 5.00 | – | < 4.00 | < 4.00 | < 4.00 | < 4.00 | > 100 | – | – | –
C[C@@]1(F)[C@H](O)[C@@H](CO)O[C@@H]1n1cc(C#Cc2ccccc2)c2c(N)ncnc21 | > 10 | < 5.00 | inactive | 4.29 | 4.80 | 4.39 | 5.11 | 38 | > 10 | – | –
C[C@@]1(F)[C@H](O)[C@@H](CO)O[C@@H]1n1cc(F)c2c(N)ncnc21 | > 10 | < 5.00 | – | < 4.00 | 5.09 | < 4.00 | < 4.00 | – | – | – | –
C[C@@]1(F)[C@H](O)[C@@H](CO)O[C@H]1n1cc(Br)c2c(N)ncnc21 | < 10 | > 5.00 | – | 4.27 | 4.30 | 4.13 | < 4.00 | > 100 | > 10 | – | –
COc1ncnc2c1ccn2[C@@H]1O[C@H](CO)[C@@H](O)[C@@]1(C)F | – | < 5.00 | – | < 4.00 | < 4.00 | < 4.00 | 4.61 | 85.6 | > 10 | – | –
CNc1ncnc2c1c(F)cn2[C@@H]1O[C@H](CO)[C@@H](O)[C@@]1(C)F | > 10 | < 5.00 | – | < 4.00 | < 4.00 | < 4.00 | < 4.00 | > 100 | > 10 | – | –
C#Cc1cn([C@@H]2O[C@H](CO)[C@@H](O)[C@@]2(C)F)c2nc(N)nc(N)c12 | – | < 5.00 | – | < 4.00 | < 4.00 | < 4.00 | 4.07 | > 100 | – | – | –
C[C@@]1(F)[C@H](O)[C@@H](CO)O[C@H]1n1cc(F)c2c(N)ncnc21 | – | < 5.00 | – | < 4.00 | < 4.00 | < 4.00 | < 4.00 | > 100 | > 10 | – | –
COc1ncnc2c1ccn2[C@H]1O[C@H](CO)[C@@H](O)[C@@]1(C)F | > 10 | < 5.00 | – | < 4.00 | < 4.00 | < 4.00 | ≤ 4.00 | ≥ 100 | – | – | –
C[C@@]1(F)[C@H](O)[C@@H](CO)O[C@H]1n1ccc2c(N)ncnc21 | > 10 | < 5.00 | – | < 4.00 | < 4.00 | < 4.00 | < 4.00 | > 100 | > 10 | – | –
C[C@@]1(F)[C@H](O)[C@@H](CO)O[C@H]1n1cc(I)c2c(N)ncnc21 | – | 5.96 | – | 4.67 | 4.62 | 4.27 | 4.03 | > 100 | > 33 | – | 10.4
C=Cc1cn([C@@H]2O[C@H](CO)[C@@H](O)[C@@]2(C)F)c2ncnc(N)c12 | 4.5 | 5.74 | – | 5.00 | 5.46 | 5.32 | 4.83 | 44.8 | 7.6 | – | –
C[C@@]1(F)[C@H](O)[C@@H](CO)O[C@@H]1n1cc(Br)c2c(N)ncnc21 | > 10 | > 5.00 | – | 4.15 | 4.12 | 4.05 | ≤ 4.00 | – | – | – | –
CCc1cn([C@H]2O[C@H](CO)[C@@H](O)[C@@]2(C)F)c2ncnc(N)c12 | > 10 | < 5.00 | – | < 4.00 | < 4.00 | < 4.00 | 4.02 | – | > 10 | – | –
CNc1ncnc2c1c(F)cn2[C@H]1O[C@H](CO)[C@@H](O)[C@@]1(C)F | – | < 5.00 | – | < 4.00 | < 4.00 | < 4.00 | < 4.00 | – | – | – | –
